Data published in ChEMBL document CHEMBL4706593, “Induced protein degradation of histone deacetylases 3 (HDAC3) by proteolysis targeting chimera (PROTAC)” (Eur J Med Chem, 2020).
The source made the active and inactive calls. No cut-off for these calls is given here.

How the values were obtained:
Histone deacetylase 1 = Histone deacetylase 1 (Homo sapiens, UniProt Q13547); test: Inhibition of recombinant human C-terminal His/FLAG-tagged HDAC1 (1 to 482 residues) expressed in Sf9 insect cells using Boc-Lys(epsilon-Ac)-AMC as substrate measured after 90 mins by fluorescence assay
Sequence of Histone deacetylase 1 (Q13547 whole entry, the tested form may be a part): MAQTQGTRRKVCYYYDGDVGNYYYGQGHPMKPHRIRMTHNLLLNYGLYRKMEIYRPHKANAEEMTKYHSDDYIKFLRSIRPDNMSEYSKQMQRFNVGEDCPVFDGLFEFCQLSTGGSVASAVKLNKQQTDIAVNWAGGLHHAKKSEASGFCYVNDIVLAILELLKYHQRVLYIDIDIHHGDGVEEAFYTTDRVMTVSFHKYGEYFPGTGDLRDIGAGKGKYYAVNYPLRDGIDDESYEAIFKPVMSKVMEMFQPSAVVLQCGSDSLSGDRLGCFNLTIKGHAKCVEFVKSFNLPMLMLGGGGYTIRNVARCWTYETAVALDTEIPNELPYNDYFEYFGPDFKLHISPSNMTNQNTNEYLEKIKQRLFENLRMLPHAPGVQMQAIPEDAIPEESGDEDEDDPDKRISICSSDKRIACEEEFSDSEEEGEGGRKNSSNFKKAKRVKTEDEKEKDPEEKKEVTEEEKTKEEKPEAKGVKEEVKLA

Histone deacetylase 2 = Histone deacetylase 2 (Homo sapiens, UniProt Q92769); test: Inhibition of recombinant human full-length C-terminal FLAG-tagged HDAC2 expressed in baculovirus infected Sf9 insect cells using Boc-Lys(epsilon-Ac)-AMC as substrate measured after 90 mins by fluorescence assay
Sequence of Histone deacetylase 2 (Q92769 whole entry, the tested form may be a part): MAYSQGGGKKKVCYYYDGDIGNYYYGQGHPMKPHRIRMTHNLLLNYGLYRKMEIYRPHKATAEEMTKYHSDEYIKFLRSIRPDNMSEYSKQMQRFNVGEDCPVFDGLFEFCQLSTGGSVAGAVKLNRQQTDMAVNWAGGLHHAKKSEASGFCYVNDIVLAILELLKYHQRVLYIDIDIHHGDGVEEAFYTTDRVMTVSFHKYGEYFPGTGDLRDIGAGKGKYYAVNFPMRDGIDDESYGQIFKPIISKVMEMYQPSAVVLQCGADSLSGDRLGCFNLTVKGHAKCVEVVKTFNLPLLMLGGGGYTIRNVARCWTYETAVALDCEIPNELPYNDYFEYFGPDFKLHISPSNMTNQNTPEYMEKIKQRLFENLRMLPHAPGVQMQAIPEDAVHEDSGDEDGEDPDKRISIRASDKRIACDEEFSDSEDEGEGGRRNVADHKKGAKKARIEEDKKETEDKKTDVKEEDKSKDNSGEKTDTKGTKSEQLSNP

[1] = target: Histone deacetylase 3/Nuclear receptor corepressor 2 (HDAC3/NCoR2) (Homo sapiens, UniProt O15379); test: Inhibition of human recombinant C-terminal His-tagged HDAC3 (1 to 428 residues)/N-terminal GST-tagged NCOR2 (395 to 489 residues) expressed in baculovirus infected Sf9 insect cells using Boc-Lys(epsilon-Ac)-AMC as substrate measured after 90 mins by fluorescence assay
Sequence of Histone deacetylase 3/Nuclear receptor corepressor 2 (HDAC3/NCoR2) (O15379 whole entry, the tested form may be a part): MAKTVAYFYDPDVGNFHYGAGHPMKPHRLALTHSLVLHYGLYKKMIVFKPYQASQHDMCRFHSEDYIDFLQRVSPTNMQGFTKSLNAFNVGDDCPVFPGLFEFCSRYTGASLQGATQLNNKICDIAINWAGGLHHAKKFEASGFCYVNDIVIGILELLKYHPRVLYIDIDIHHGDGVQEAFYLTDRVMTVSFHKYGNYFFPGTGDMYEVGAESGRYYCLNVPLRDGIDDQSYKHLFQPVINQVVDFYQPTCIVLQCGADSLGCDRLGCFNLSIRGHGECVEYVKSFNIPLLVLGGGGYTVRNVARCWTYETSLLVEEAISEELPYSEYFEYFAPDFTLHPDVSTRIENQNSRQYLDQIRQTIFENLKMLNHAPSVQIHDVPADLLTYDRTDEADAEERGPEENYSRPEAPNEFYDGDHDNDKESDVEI
Sequence of Histone deacetylase 3/Nuclear receptor corepressor 2 (HDAC3/NCoR2) (Q9Y618 whole entry, further chain, the tested form may be a part): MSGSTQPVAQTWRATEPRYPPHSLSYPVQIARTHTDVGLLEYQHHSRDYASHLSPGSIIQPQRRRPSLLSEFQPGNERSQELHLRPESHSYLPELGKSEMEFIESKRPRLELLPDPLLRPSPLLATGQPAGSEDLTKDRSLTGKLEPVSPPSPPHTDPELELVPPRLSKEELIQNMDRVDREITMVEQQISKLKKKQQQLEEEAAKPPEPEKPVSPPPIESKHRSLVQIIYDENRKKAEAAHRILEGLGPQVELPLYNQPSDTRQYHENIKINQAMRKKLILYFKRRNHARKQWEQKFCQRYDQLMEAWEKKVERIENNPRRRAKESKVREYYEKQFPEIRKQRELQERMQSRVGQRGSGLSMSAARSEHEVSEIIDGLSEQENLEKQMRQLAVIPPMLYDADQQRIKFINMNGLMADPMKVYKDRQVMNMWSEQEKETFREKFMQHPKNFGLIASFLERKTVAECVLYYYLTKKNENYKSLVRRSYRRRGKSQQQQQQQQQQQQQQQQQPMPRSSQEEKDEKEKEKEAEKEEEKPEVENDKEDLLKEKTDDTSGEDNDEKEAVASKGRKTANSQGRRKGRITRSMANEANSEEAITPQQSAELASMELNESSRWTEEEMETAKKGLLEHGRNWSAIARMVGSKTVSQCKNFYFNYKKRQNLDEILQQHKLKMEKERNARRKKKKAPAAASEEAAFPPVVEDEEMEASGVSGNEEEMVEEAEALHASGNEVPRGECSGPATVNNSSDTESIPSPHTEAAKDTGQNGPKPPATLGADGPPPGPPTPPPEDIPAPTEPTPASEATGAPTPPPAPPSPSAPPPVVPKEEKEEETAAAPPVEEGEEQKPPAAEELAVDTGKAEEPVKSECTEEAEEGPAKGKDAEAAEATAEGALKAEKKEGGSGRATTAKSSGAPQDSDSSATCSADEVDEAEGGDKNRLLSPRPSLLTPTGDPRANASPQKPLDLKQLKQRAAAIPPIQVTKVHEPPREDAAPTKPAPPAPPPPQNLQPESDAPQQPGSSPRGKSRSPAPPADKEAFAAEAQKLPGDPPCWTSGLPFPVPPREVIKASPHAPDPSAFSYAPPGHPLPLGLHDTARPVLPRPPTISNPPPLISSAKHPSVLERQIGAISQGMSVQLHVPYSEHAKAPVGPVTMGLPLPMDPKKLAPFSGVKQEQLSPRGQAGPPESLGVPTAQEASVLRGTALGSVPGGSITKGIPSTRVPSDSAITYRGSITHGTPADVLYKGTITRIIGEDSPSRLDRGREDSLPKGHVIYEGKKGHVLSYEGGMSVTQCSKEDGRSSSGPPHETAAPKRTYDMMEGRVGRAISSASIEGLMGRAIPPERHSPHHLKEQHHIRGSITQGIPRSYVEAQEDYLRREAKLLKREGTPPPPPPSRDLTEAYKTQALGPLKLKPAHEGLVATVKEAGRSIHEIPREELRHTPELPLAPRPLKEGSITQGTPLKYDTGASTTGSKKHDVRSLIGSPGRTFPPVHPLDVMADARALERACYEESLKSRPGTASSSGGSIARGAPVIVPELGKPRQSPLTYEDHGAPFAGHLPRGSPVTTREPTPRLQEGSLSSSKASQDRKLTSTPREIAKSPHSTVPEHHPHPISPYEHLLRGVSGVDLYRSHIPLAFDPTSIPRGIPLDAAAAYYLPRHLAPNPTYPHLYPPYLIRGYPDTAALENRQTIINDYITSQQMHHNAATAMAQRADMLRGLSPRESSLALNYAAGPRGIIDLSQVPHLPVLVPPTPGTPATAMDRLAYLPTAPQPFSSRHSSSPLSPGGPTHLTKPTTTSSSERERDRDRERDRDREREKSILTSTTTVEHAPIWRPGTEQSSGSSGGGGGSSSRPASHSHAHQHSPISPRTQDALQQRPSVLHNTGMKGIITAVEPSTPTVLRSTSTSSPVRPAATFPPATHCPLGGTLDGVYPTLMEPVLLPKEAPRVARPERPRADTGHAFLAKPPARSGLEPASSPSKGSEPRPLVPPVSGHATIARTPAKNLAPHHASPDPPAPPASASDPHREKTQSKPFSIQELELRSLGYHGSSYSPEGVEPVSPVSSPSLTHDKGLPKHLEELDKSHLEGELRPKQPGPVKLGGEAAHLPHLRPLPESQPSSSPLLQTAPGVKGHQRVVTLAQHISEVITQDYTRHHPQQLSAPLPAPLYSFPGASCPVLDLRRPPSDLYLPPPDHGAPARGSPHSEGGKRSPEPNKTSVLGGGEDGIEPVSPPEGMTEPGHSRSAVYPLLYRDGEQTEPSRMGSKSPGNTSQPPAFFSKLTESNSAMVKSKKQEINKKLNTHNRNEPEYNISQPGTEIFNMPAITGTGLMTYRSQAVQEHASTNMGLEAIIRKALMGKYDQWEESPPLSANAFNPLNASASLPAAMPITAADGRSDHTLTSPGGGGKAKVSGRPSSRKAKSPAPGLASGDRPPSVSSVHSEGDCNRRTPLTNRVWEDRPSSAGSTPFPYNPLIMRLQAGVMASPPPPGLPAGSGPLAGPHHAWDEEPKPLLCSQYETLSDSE
Procedure, shortened: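 Incubated with inhibitor dilutions (in 10% DMSO/buffer) and Boc-Lys(ε-Ac)-AMC, 90 min at 37 °C. Stopped with trypsin plus 200 µM vorinostat, 30 min at 37 °C.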

[2] = target: T1, Protein cereblon/Histone deacetylase 3 (Mus musculus, UniProt O88895+Q8C7D2); test: Protac activity at CRBN/HDAC3 in mouse RAW264.7 cells assessed as induction of HDAC3 degradation measured after 24 hrs by Western blot analysis; type: cell-based
T1 sequence (O88895 whole entry): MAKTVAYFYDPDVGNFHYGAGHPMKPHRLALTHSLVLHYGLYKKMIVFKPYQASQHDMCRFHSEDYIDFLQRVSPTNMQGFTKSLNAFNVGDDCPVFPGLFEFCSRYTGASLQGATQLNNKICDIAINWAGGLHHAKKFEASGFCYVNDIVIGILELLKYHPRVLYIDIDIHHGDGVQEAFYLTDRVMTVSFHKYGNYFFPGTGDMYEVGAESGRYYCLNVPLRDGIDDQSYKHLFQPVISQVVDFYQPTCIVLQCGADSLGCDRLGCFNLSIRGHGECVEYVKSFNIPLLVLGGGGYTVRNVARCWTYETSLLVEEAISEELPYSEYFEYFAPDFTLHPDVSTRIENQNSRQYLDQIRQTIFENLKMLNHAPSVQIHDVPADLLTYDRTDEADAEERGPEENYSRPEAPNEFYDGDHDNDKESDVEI
T1 sequence (Q8C7D2 whole entry): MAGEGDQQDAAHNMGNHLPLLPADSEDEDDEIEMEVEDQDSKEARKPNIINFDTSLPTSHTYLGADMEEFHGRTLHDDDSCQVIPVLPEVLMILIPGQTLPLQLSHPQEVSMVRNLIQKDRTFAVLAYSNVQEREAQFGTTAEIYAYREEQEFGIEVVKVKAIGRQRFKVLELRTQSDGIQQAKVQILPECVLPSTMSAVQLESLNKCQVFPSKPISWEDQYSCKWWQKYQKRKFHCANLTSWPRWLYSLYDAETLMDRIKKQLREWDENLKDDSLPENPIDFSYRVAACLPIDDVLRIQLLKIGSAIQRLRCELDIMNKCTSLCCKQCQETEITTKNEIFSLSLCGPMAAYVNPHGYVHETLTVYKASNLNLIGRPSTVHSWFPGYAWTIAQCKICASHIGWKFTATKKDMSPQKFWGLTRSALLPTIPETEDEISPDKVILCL
Procedure, shortened: (§1)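 RAW264.7 cells treated across 0.001–30 µM. Lysates blotted as standard, but membranes blocked in Odyssey buffer and probed with IRDye 680RD anti-mouse and 800CW anti-rabbit secondaries (1:10000). Bands imaged on a fluorescence scanner and quantified to derive DC50 (50% degradation concentration), expressed as percentage of untreated control, mean ± SD of 2–3 independent experiments.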

[3] = target: T2, Protein cereblon/Histone deacetylase 1 (Mus musculus) (UniProt O09106+Q8C7D2); test: Protac activity at CRBN/HDAC1 in mouse RAW264.7 cells assessed as induction of HDAC1 degradation at 0.01 to 10 uM measured after 24 hrs by Western blot analysis; type: cell-based; conditions: dose 0.01-10 µM
T2 sequence (O09106 whole entry, looked up, one chain of several): as the sequence (Q13547 whole entry, the tested form may be a part) above, with R8K, D399E, E424D counted along it

[4] = target: T3, Protein cereblon/Histone deacetylase 2 (Mus musculus) (UniProt P70288+Q8C7D2); test: Protac activity at CRBN/HDAC2 in mouse RAW264.7 cells assessed as induction of HDAC2 degradation at 0.01 to 10 uM measured after 24 hrs by Western blot analysis; type: cell-based; conditions: dose 0.01-10 µM; procedure, shortened: as §1
T3 sequence (P70288 whole entry, looked up, one chain of several): as the sequence (Q92769 whole entry, the tested form may be a part) above, with V289A, T477P, T480A counted along it

[5] = target: T4, Protein cereblon/Histone deacetylase 3 (Mus musculus) (UniProt O88895+Q8C7D2); test: Protac activity at CRBN/HDAC3 in mouse RAW264.7 cells assessed as induction of HDAC3 degradation at 10 uM measured after 6 to 48 hrs by Western blot analysis; type: cell-based; conditions: time 6-48 hrs
Procedure, shortened: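 RAW264.7 macrophages treated for the indicated times. HDAC3 level measured by western blot against β-actin. Bands quantified as fold of untreated control, mean ± SD of 2 independent experiments.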

[6] = target: T4, Protein cereblon/Histone deacetylase 3 (Mus musculus); test: Protac activity at CRBN/HDAC3 in mouse RAW264.7 cells assessed as increase of H3K27 acetylation at 10 uM measured after 24 hrs by Western blot analysis; type: cell-based
Procedure, shortened: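 RAW264.7 macrophages treated for 24h. H3K27 acetylation measured by western blot with acH3K27 antibody (1:1000), HRP detection. Bands quantified as fold of untreated control, mean ± SD of 2 independent experiments.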

[7] = target: T4, Protein cereblon/Histone deacetylase 3 (Mus musculus); test: Protac activity at CRBN/HDAC3 in mouse RAW264.7 cells assessed as induction of HDAC3 degradation at 10 uM measured after 24 hrs in presence of HDAC ligand CI994 by Western blot analysis; type: cell-based
Procedure, shortened: (§2)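 RAW264.7 cells pre-treated 1h with pomalidomide or CI994 (competitor), then the PROTAC added for 24h combined treatment. Control cells received competitor alone for 25h. HDAC3 measured by western blot, quantified as fold of untreated control, mean ± SD of 2 independent experiments.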

[8] = target: T4, Protein cereblon/Histone deacetylase 3 (Mus musculus); test: Protac activity at CRBN/HDAC3 in mouse RAW264.7 cells assessed as induction of HDAC3 degradation at 10 uM measured after 24 hrs in presence of CRBN ligand pomalidomide by Western blot analysis; type: cell-based; procedure, shortened: as §2
[9] = target: T4, Protein cereblon/Histone deacetylase 3 (Mus musculus); test: Protac activity at CRBN/HDAC3 in mouse RAW264.7 cells assessed as induction of HDAC3 degradation at 10 uM measured after 24 hrs in presence of proteasome inhibitor bortezomib by Western blot analysis; type: cell-based
Procedure, shortened: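 RAW264.7 macrophages treated 24h with bortezomib, the PROTAC, or both together. HDAC3 measured by western blot, quantified as fold of untreated control, mean ± SD of 2 independent experiments.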

RAW264.7 [10] = test: Effect on LPS/IFNgamma-induced IL-10 mRNA expression in mouse RAW264.7 cells at 1 uM incubated for 20 hrs followed by LPS/IFNgamma stimulation and measured after 4 hrs by RT-qPCR analysis; type: functional, cell-based; conditions: time 24.0 hrs
Procedure, shortened: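 RAW264.7 macrophages treated for 24h, with LPS/IFNγ stimulation during the final 4h. Vehicle cells received a proportional DMSO dilution. Total RNA isolated from DPBS-washed cells and IL-10 transcription measured by RT-qPCR. Mean ± SD of 2–3 independent experiments.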

[11] = Down regulation of NFkappaB p65 expression in LPS/IFNgamma-induced mouse RAW264.7 cells at 10 uM incubated for 20 hrs followed by LPS/IFNgamma stimulation and measured after 4 hrs by Western blot analysis; conditions: raw264.7, 24 h
Procedure, shortened: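 RAW264.7 cells treated and NF-κB p65 protein measured by western blot with p65 antibody (1:2500), β-actin loading control, HRP secondary and chemiluminescent detection.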

[12] = Cytotoxicity against mouse RAW264.7 cells assessed as cell survival up to 10 uM measured after 24 hrs by MTS assay relative to control; type: cell-based; conditions: read-out: Survival
Procedure, shortened: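 RAW264.7 macrophages (ATCC, passage 5–16) grown in DMEM GlutaMAX with 10% heated FBS at 37 °C, 5% CO2. Cells seeded at 25,000 cells/cm2 and treated the next day in fresh medium with compound up to 10 μM for 24 h at 37 °C. CellTiter 96 AQueous One (MTS) reagent added for 2 h at 37 °C in the dark, absorbance read at 490 nm, expressed as % of control.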

[13] = target: T2, Protein cereblon/Histone deacetylase 1 (Mus musculus); test: Protac activity at CRBN/HDAC1 in mouse RAW264.7 cells assessed as induction of HDAC1 degradation at 10 uM by Western blot analysis; type: cell-based
Procedure, shortened: (§3)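 RAW264.7 macrophages treated at 10 µM. Cells lysed in ice-cold HEPES/MgCl2/EDTA/0.5% Triton X-100 with protease inhibitors, protein by BCA, 4–12% Bis-Tris SDS-PAGE, PVDF transfer. Probed with HDAC1, HDAC2 or HDAC3 antibodies (1:2000) and β-actin, then HRP secondary and chemiluminescence. Bands quantified by densitometry as fold of untreated control, mean ± SD of 2 independent experiments.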

[14] = target: T4, Protein cereblon/Histone deacetylase 3 (Mus musculus); test: Protac activity at CRBN/HDAC3 in mouse RAW264.7 cells assessed as induction of HDAC3 degradation at 10 uM by Western blot analysis; type: cell-based; procedure, shortened: as §3
[15] = target: T3, Protein cereblon/Histone deacetylase 2 (Mus musculus); test: Protac activity at CRBN/HDAC2 in mouse RAW264.7 cells assessed as induction of HDAC2 degradation at 10 uM by Western blot analysis; type: cell-based; procedure, shortened: as §3
RAW264.7 [16] = test: Cytotoxicity against mouse RAW264.7 cells assessed as reduction in cell proliferation at 3 uM measured after 24 hrs by MTS assay relative to control; type: cell-based; design: scale not given: the % may be the effect or the level left; conditions: raw264.7, 24 h
Procedure, shortened: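 RAW264.7 cells (passage 5–16, DMEM GlutaMAX with 10% heated FBS, 37 °C, 5% CO2) seeded at 25,000 cells/cm2. Next day, medium swapped for fresh medium containing compound. After 24h, CellTiter 96 AQueous One (MTS) added, 2h at 37 °C in dark. Absorbance read at 490 nm and expressed as % of control.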

[17] = target: T4, Protein cereblon/Histone deacetylase 3 (Mus musculus); test: Protac activity at CRBN/HDAC3 in mouse RAW264.7 cells assessed as induction of HDAC3 degradation at 10 to 100 uM measured after 24 hrs by Western blot analysis; type: cell-based; conditions: dose 10-100 µM
Procedure, shortened: (§4)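 RAW264.7 macrophages exposed to 1–100 µM for HDAC1/2/3 level assessment. Protein read by western blot: lysis, BCA, Bis-Tris SDS-PAGE, PVDF, overnight 4 °C primary antibodies (HDAC1, 2, 3 at 1:2000; β-actin 1:10000), HRP secondaries, chemiluminescence.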

[18] = target: T2, Protein cereblon/Histone deacetylase 1 (Mus musculus); test: Protac activity at CRBN/HDAC1 in mouse RAW264.7 cells assessed as induction of HDAC1 degradation at 30 to 100 uM measured after 24 hrs by Western blot analysis; type: cell-based; conditions: dose 30-100 µM; procedure, shortened: as §4
[19] = target: T3, Protein cereblon/Histone deacetylase 2 (Mus musculus); test: Protac activity at CRBN/HDAC2 in mouse RAW264.7 cells assessed as induction of HDAC2 degradation at 100 uM measured after 24 hrs by Western blot analysis; type: cell-based; procedure, shortened: as §4
[20] = target: Protein cereblon/Histone deacetylase 3 (Homo sapiens) (UniProt O15379+Q96SW2); test: Protac activity at CRBN/HDAC3 in human A549 cells assessed as induction of HDAC3 degradation up to 50 uM by Western blot analysis; type: cell-based; conditions: dose microM <=50
Sequence of Protein cereblon/Histone deacetylase 3 (Homo sapiens) (O15379 whole entry, looked up): as the sequence (O15379 whole entry, the tested form may be a part) above
Sequence of Protein cereblon/Histone deacetylase 3 (Homo sapiens) (Q96SW2 whole entry, looked up): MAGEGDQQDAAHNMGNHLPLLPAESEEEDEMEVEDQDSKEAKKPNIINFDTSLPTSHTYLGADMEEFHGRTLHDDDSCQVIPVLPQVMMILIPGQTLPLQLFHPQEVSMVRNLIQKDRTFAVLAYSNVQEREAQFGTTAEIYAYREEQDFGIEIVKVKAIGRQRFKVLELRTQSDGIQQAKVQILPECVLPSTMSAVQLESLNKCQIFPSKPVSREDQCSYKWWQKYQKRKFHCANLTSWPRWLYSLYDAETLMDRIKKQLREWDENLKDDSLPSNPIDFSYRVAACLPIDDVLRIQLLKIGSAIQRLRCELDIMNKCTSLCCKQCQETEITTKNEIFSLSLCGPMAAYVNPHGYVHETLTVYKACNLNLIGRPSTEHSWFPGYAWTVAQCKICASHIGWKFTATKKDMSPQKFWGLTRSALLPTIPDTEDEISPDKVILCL

Structure (SMILES) | IC50 (Histone deacetylase 1) [nM] | IC50 (Histone deacetylase 2) [nM] | IC50 [1] [nM] | Activity [11] | viability at 24 h [12] [%] | Activity [13] | Activity [14] | further results
Nc1cc(F)ccc1NC(=O)c1ccc(NC(=O)CCCCNC(=O)CNc2cccc3c2C(=O)N(C2CCC(=O)NC2=O)C3=O)cc1 (stereo not given) | 3600 | 4200 | 1100 | Toxic | – | – | – | DC50 [2]: 320 nM; Activity [3]: inactive; Activity [4]: inactive; Activity [5]: Active; Activity [6]: Active; Activity [7]: inactive; Activity [8]: inactive; Activity [9]: inactive; Activity (RAW264.7 [10]): inactive
Nc1cccc2c1C(=O)N(C1CCC(=O)NC1=O)C2=O (stereo not given) [POMALIDOMIDE] | – | – | – | Toxic | – | – | – | –
Nc1ccccc1NC(=O)c1ccc(NC(=O)CCCCNc2cccc3c2C(=O)N(C2CCC(=O)NC2=O)C3=O)cc1 (stereo not given) | 420 | 1000 | 1000 | – | > 80 | inactive | – | –
Nc1ccccc1NC(=O)c1ccc(NC(=O)CCCNc2cccc3c2C(=O)N(C2CCC(=O)NC2=O)C3=O)cc1 (stereo not given) | 360 | 1200 | 870 | – | > 80 | inactive | Active | –
Nc1ccccc1NC(=O)c1ccc(NC(=O)CCCCCNc2cccc3c2C(=O)N(C2CCC(=O)NC2=O)C3=O)cc1 (stereo not given) | 220 | 970 | 540 | – | > 80 | inactive | – | Activity [15]: Active
Nc1cccc2c1CN(C1CCC(=O)NC1=O)C2=O (stereo not given) [LENALIDOMIDE] | – | – | – | Toxic | – | – | – | –
Nc1ccccc1NC(=O)c1ccc(NC(=O)CCCNC(=O)CNc2cccc3c2C(=O)N(C2CCC(=O)NC2=O)C3=O)cc1 (stereo not given) | 320 | 1500 | 560 | – | > 80 | inactive | inactive | –
CC(=O)Nc1ccc(C(=O)Nc2ccccc2N)cc1 [TACEDINALINE] | – | – | – | – | – | – | – | Activity (RAW264.7 [16]): 30%
Nc1ccccc1NC(=O)c1ccc(NC(=O)CCCCNC(=O)CNc2cccc3c2C(=O)N(C2CCC(=O)NC2=O)C3=O)cc1 (stereo not given) | 290 | 620 | 520 | – | > 80 | inactive | Active | Activity [17]: Active; Activity [18]: Active; Activity [19]: Active; Activity [20]: inactive
O=C1CCC(N2C(=O)c3ccccc3C2=O)C(=O)N1 (stereo not given) [THALIDOMIDE] | – | – | – | Toxic | – | – | – | –
